Assays:
Leishmania donovani = experiment: In vitro antiparasitic activity against Leishmania donovani was tested by sigmoidal regression analysis; type: functional
Procedure, shortened: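 Mouse peritoneal macrophages (female CD1, starch-elicited, harvested 24 h) infected with L. donovani amastigotes (strain MHOM/ET/67/L82, hamster spleen) or T. cruzi Y-strain trypomastigotes (5:1, from MDCK overlay). Infected cells exposed to a 3-fold dilution series in quadruplicate for 5 days (L. donovani) or 3 days (T. cruzi). Giemsa-stained slides scored for % macrophages cleared of amastigotes versus untreated cultures. ED50 by sigmoidal regression.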

[1] = target: Trypanothione reductase (Trypanosoma cruzi) (UniProt P28593); experiment: The second order rate constant of the TcTR (Trypanosoma cruzi trypanothione reductase) catalyzed […].
Procedure, shortened: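 Recombinant TcTR (0.6 U) in 20 mM Hepes, 1 mM EDTA, 0.15 M KCl, pH 7.25 at 22 °C, with 200 µM NADPH and naphthoquinone at five concentrations (0–100 µM) in 1% DMSO. NADPH oxidation at 340 nm; intrinsic oxidase rate not subtracted. Km and Vmax from nonlinear Michaelis–Menten fit; kcat and kcat/Km calculated.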

[2] = target: Trypanothione reductase (Trypanosoma cruzi) (UniProt P28593); experiment: Rate of NADPH oxidation by TcTR in presence of 100 uM NQ was determined in comparison to intrinsic oxidase activity
Procedure, shortened: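 Quinone reductase activity of recombinant TcTR measured as NADPH oxidation at 340 nm. Buffer was 20 mM Hepes, 1 mM EDTA, 0.15 M KCl, pH 7.25, with 250 µM NADPH at 25 °C. Rate with naphthoquinone (100 µM for line 8, 25 µM for line 9) divided by intrinsic oxidase rate of enzyme plus NADPH alone. Mean of at least two measurements.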

Chain of Trypanothione reductase (Trypanosoma cruzi) (P28593 whole entry, looked up): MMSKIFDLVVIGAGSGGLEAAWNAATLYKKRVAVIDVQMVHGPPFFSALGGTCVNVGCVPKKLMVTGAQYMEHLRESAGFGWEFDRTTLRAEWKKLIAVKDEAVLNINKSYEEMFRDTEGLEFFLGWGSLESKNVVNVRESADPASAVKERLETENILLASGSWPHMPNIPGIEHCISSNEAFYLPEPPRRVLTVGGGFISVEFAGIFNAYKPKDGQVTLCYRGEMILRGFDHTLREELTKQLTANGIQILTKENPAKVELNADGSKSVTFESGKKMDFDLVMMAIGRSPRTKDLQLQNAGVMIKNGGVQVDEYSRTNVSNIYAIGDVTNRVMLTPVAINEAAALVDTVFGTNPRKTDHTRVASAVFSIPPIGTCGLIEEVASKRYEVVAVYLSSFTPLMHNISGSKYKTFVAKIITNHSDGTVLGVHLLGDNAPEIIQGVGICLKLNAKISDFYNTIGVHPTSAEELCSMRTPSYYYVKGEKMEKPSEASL

SMILES | ED50 (Leishmania donovani) | k cat/Km [1] | x fold [2]
CC1=C(CCCCCNC(=O)OC(C)(C)C)C(=O)c2c(O)cccc2C1=O | 33.8 µM |  | 
CC1=C(CCCC(=O)NCCCN2CCN(CCCNC(=O)CCCC3=C(C)C(=O)c4ccccc4C3=O)CC2)C(=O)c2ccccc2C1=O | 14.7 µM | 4.2 10e4 M-1 s-1 | 
CN1CCN(CCCNC(=O)CCC2=C(CCC(=O)NCCCN3CCN(C)CC3)C(=O)c3c(O)cccc3C2=O)CC1 | > 50 µM |  | 
CC1=C(CCCCC(=O)O)C(=O)c2c(O)cccc2C1=O | 56 µM |  | 
CC1=C(CCCCC(=O)O)C(=O)c2ccccc2C1=O | 39 µM |  | 
CC1=C(CCC(=O)N2CCN(C)CC2)C(=O)c2c(O)cccc2C1=O | > 88 µM |  | 38
CC1=C(CCCC(=O)N2CCN(C)CC2)C(=O)c2ccccc2C1=O | 32 µM |  | 
CC1=C(CCCCCC(=O)NCCCN2CCN(CCCNC(=O)CCCCCC3=C(C)C(=O)c4cccc(O)c4C3=O)CC2)C(=O)c2c(O)cccc2C1=O | 17.4 µM | 16.8 10e4 M-1 s-1 | 
CC1=C(CCCC(=O)NCCCN2CCN(C)CC2)C(=O)c2ccccc2C1=O | > 76 µM |  | 11
CC1=C(CCCCC(=O)NCCCCNCCCNC(=O)CCCCC2=C(C)C(=O)c3ccccc3C2=O)C(=O)c2ccccc2C1=O | 11.9 µM | 5.8 10e4 M-1 s-1 | 
CC1=C(CCCCCC(=O)O)C(=O)c2c(O)cccc2C1=O | 28 µM |  | 
CC1=C(O)c2ccccc2C(=O)/C1=N\CCCN1CCN(C)CC1 |  |  | 2
CN(C)CCCN1CCN(CC2=C(N3CCN(CCCN(C)C)CC3)C(=O)c3ccccc3C2=O)CC1 |  |  | 3.9
CC1=C(CCCC(=O)NCCCNCCCNC(=O)CCCC2=C(C)C(=O)c3cccc(O)c3C2=O)C(=O)c2c(O)cccc2C1=O | 46.7 µM | 6.5 10e4 M-1 s-1 | 
CC1=C(CCCCC(=O)NCCCNCCCNC(=O)CCCCC2=C(C)C(=O)c3cccc(O)c3C2=O)C(=O)c2c(O)cccc2C1=O | 11.1 µM | 11.4 10e4 M-1 s-1 | 
CN1CCN(CCCNC(=O)CCCC2=C(CCCC(=O)NCCCN3CCN(C)CC3)C(=O)c3c(O)cccc3C2=O)CC1 | > 59 µM |  | 45
CC1=C(NCCCCN)C(=O)c2ccccc2C1=O | > 12.5 µM |  | 
CC1=C(CCC(=O)N2CCN(C)CC2)C(=O)c2ccccc2C1=O | 87 µM |  | 19
CN1CCN(C(=O)CCCC2=C(CCCC(=O)N3CCN(C)CC3)C(=O)c3c(O)cccc3C2=O)CC1 | > 48 µM |  | 220

SMILES | ED50 (Leishmania donovani) | k cat/Km [1] | x fold [2]
CC1=C(CCCCCC(=O)NCCCCNCCCNC(=O)CCCCCC2=C(C)C(=O)c3cccc(O)c3C2=O)C(=O)c2c(O)cccc2C1=O | 34.8 µM | 13.3 10e4 M-1 s-1 | 
O=C(O)CCC1=C(CCC(=O)O)C(=O)c2c(O)cccc2C1=O | > 93 µM |  | 
CC1=C(CCC(=O)NCCCNCCCNC(=O)CCC2=C(C)C(=O)c3cccc(O)c3C2=O)C(=O)c2c(O)cccc2C1=O | > 49 µM | 4.5 10e4 M-1 s-1 | 
CC1=C(CCCCCC(=O)NCCCNCCCNC(=O)CCCCCC2=C(C)C(=O)c3ccccc3C2=O)C(=O)c2ccccc2C1=O | 22.8 µM | 2.3 10e4 M-1 s-1 | 
CC1=C(NCCCNCCCN)C(=O)c2c(O)cccc2C1=O | > 30 µM |  | 2
CC1=C(CCCCCC(=O)NCCCCNCCCNC(=O)CCCCCC2=C(C)C(=O)c3ccccc3C2=O)C(=O)c2ccccc2C1=O | 5.4 µM | 4.8 10e4 M-1 s-1 | 
CC1=C(CCNC(=O)OC(C)(C)C)C(=O)c2ccccc2C1=O | 8.8 µM |  | 
CC1=C(NCCCNCCCCNCCCN)C(=O)c2c(O)cccc2C1=O | > 30 µM |  | 
CN1CCN(CCCNC(=O)CCCCC2=C(CCCCC(=O)NCCCN3CCN(C)CC3)C(=O)c3c(O)cccc3C2=O)CC1 | 38.2 µM |  | 
CC1=C(CCCC(=O)NCCCNCCCNC(=O)CCCC2=C(C)C(=O)c3ccccc3C2=O)C(=O)c2ccccc2C1=O | > 49 µM | 1.6 10e4 M-1 s-1 | 
CC1=C(CCCC(=O)NCCCN2CCN(C)CC2)C(=O)c2c(O)cccc2C1=O | 66 µM |  | 40
CC1=C(CCCC(=O)NCCCCNCCCNC(=O)CCCC2=C(C)C(=O)c3cccc(O)c3C2=O)C(=O)c2c(O)cccc2C1=O | > 46 µM | 3.6 10e4 M-1 s-1 | 
O=C(O)CCCCCC1=C(CCCCCC(=O)O)C(=O)c2ccccc2C1=O | > 74 µM |  | 
CN1CCN(C(=O)CCC2=C(CCC(=O)N3CCN(C)CC3)C(=O)c3c(O)cccc3C2=O)CC1 | > 62 µM |  | 
CC1=C(CCCCCC(=O)NCCCNCCCNC(=O)CCCCCC2=C(C)C(=O)c3cccc(O)c3C2=O)C(=O)c2c(O)cccc2C1=O | 10.3 µM | 14.5 10e4 M-1 s-1 | 
CC1=C(NCCCN2CCN(CCCN)CC2)C(=O)c2c(O)cccc2C1=O |  |  | 6.4
CC1=C(CCCCC(=O)NCCCCNCCCNC(=O)CCCCC2=C(C)C(=O)c3cccc(O)c3C2=O)C(=O)c2c(O)cccc2C1=O | 7.8 µM | 13 10e4 M-1 s-1 | 
CC1=C(CCCCC(=O)NCCCNCCCNC(=O)CCCCC2=C(C)C(=O)c3ccccc3C2=O)C(=O)c2ccccc2C1=O | > 45 µM | 0.8 10e4 M-1 s-1 | 
CC1=C(CCCCCC(=O)NCCCN2CCN(CCCNC(=O)CCCCCC3=C(C)C(=O)c4ccccc4C3=O)CC2)C(=O)c2ccccc2C1=O | 14.3 µM | 3.3 10e4 M-1 s-1 | 

SMILES | ED50 (Leishmania donovani) | k cat/Km [1] | x fold [2]
CC1=C(CCCCCC(=O)O)C(=O)c2ccccc2C1=O | 18 µM |  | 
CC1=C(CCCCC(=O)NCCCN2CCN(CCCNC(=O)CCCCC3=C(C)C(=O)c4ccccc4C3=O)CC2)C(=O)c2ccccc2C1=O | 31.3 µM | 8.4 10e4 M-1 s-1 | 
CC1=C(CCCCNC(=O)OC(C)(C)C)C(=O)c2c(O)cccc2C1=O | 14.2 µM |  | 
CC1=C(CCCCNC(=O)OC(C)(C)C)C(=O)c2ccccc2C1=O | 16.5 µM |  | 
CC1=C(CCCC(=O)N2CCN(C)CC2)C(=O)c2c(O)cccc2C1=O | 82 µM |  | 14
CC1=C(CCNC(=O)OC(C)(C)C)C(=O)c2c(O)cccc2C1=O | 11.8 µM |  | 
CC1=C(NCCCNCCC/N=C2/C(=O)c3ccccc3C(O)=C2C)C(=O)c2ccccc2C1=O |  |  | 4
CC1=C(CCCC(=O)NCCCCNCCCNC(=O)CCCC2=C(C)C(=O)c3ccccc3C2=O)C(=O)c2ccccc2C1=O | > 48 µM | 2.3 10e4 M-1 s-1 | 
O=C(O)CCCCC1=C(CCCCC(=O)O)C(=O)c2c(O)cccc2C1=O | > 80 µM |  | 
CC1=C(CCCCC(=O)NCCCN2CCN(CCCNC(=O)CCCCC3=C(C)C(=O)c4cccc(O)c4C3=O)CC2)C(=O)c2c(O)cccc2C1=O | 29.6 µM |  | 
CC1=C(CCC(=O)NCCCNCCCNC(=O)CCC2=C(C)C(=O)c3ccccc3C2=O)C(=O)c2ccccc2C1=O | > 51 µM | 2.3 10e4 M-1 s-1 | 
CC1=C(CCCC(=O)NCCCN2CCN(CCCNC(=O)CCCC3=C(C)C(=O)c4cccc(O)c4C3=O)CC2)C(=O)c2c(O)cccc2C1=O | 38.5 µM | 3.5 10e4 M-1 s-1 | 
CC1=C(CCC(=O)NCCCN2CCN(CCCNC(=O)CCC3=C(C)C(=O)c4cccc(O)c4C3=O)CC2)C(=O)c2c(O)cccc2C1=O | > 44 µM | 5.1 10e4 M-1 s-1 | 
CC1=C(CCC(=O)NCCCCNCCCNC(=O)CCC2=C(C)C(=O)c3ccccc3C2=O)C(=O)c2ccccc2C1=O | > 50 µM | 5.1 10e4 M-1 s-1 | 
CC1=C(CCCCCNC(=O)OC(C)(C)C)C(=O)c2ccccc2C1=O | 12.5 µM |  | 
CC1=C(CCC(=O)NCCCCNCCCNC(=O)CCC2=C(C)C(=O)c3cccc(O)c3C2=O)C(=O)c2c(O)cccc2C1=O | > 48 µM | 7.7 10e4 M-1 s-1 | 
O=C(O)CCCC1=C(CCCC(=O)O)C(=O)c2c(O)cccc2C1=O | > 87 µM |  | 
CC1=C(CCCC(=O)O)C(=O)c2c(O)cccc2C1=O | > 109 µM |  | 
